Molecules are shown by their SMILES. Activity calls are given as the source filed them. The rule behind the calls is not given here.

Data set [1] has as its system Lewis lung carcinoma cell line. Kind of data set: Antitumor activity against mouse Lewis lung carcinoma cell line allografted in male C57BL/6 mouse model assessed as increase in caspase 3 expression at 10 mg/kg, po measured every other day for 3 weeks by IHC analysis. It counts as functional, organism-based. An outline of the steps:
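Syngeneic model: 6-week-old male C57BL/6 mice given 3 × 10^5 LLC cells in 50 μL PBS subcutaneously in the flank. At day 7, mice were randomized to vehicle PO daily or 10 mg/kg PO every other day for 3 weeks. Caliper volume was taken every 2 days as ([…])/2, with tumor weight at end. Spleen size and weight were recorded. Ki67 and cleaved caspase-3 were scored by IHC (DAB, hematoxylin).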

Data set [2] relates to Lewis lung carcinoma cell line. Description: Antitumor activity against mouse Lewis lung carcinoma cell line allografted in […] male C57BL/6 mouse model assessed as reduction in cell proliferation at 10 mg/kg, po measured every other day for 3 weeks. The data set is classed as functional, organism-based.
For data set [3], the system named is A549. Kind of data set: Induction of apoptosis in human A549 cells measured up to 48 hrs in presence of gemcitabine by Annexin V-FITC and PI staining based flow cytometry analysis. The data set is classed as functional, cell-based. An outline of the steps:
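A549 cells given compound, gemcitabine, or both. Apoptosis assessed by PI staining, annexin V flow cytometry, cleaved PARP immunoblot, and caspase-3 activity. For caspase-3: drugs at 10 μM for 48 h, then 1 μM NucView 488 substrate for 30 min, with 1 μM Hoechst 33342, read by plate fluorescence.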

Data set [4] addresses T1, Phospholipase D1 (Mus musculus) (UniProt Q9Z280).
T1 sequence (whole entry): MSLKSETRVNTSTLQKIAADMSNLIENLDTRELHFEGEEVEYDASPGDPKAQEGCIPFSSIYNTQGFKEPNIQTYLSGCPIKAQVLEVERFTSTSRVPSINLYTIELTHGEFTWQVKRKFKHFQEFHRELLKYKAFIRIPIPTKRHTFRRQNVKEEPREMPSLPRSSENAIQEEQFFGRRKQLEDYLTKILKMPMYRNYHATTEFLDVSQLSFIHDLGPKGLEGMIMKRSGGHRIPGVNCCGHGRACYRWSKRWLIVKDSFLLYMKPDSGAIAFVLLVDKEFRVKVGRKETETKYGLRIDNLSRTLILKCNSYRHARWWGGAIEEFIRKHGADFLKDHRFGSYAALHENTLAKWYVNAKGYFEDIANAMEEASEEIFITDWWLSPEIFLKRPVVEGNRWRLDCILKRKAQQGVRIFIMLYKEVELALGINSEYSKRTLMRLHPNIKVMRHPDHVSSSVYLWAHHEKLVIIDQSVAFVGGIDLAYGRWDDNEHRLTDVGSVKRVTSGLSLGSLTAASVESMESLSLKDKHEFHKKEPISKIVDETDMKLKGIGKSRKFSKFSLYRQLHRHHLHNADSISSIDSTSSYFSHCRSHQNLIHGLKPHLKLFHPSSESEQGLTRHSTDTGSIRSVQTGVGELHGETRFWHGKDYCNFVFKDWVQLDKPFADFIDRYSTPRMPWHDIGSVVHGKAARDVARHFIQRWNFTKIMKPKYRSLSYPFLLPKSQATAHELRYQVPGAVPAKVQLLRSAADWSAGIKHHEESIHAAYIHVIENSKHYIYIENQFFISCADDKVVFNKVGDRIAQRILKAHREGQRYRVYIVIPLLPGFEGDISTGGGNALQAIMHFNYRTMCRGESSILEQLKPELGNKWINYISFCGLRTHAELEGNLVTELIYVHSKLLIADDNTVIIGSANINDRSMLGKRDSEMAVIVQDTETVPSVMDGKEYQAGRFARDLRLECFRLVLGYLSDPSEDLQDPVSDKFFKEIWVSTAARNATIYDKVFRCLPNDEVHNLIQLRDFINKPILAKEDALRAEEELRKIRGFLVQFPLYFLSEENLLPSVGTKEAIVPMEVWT
Kind of data set: In vivo inhibition of PLD1 in male C57BL/6 mouse allografted with mouse Lewis lung carcinoma cell line assessed as increase in CD4+ cell population at 10 mg/kg, po by immunofluorescence analysis. The data set is classed as functional, organism-based. An outline of the steps: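 Same LLC syngeneic C57BL/6 model, 10 mg/kg PO every other day for 3 weeks. Tumor tissues were stained by immunofluorescence for CD80+ and CD163+ cells, CD8+ T cells, and CD4+/IL-17+ and Treg populations. Nuclei were counterstained with 1 μM Hoechst 33342 and imaged by confocal microscopy.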

The subject of data set [5] is A549. Description: Inhibition of cell invasion in human A549 cells measured after 24 hrs by crystal violet staining based light microscopic analysis. The data set is classed as functional.
The nature of data set [6]: Toxicity in male C57BL/6 mouse assessed as effect on body weight at 10 mg/kg, po measured every other day for 3 weeks. The data set is classed as organism-based. As to conditions: in vivo, 504 h.

For `O=C(CCc1c[nH]c2ccccc12)Nc1cc(C(F)(F)F)cc(C(F)(F)F)c1`, the outcome (in data set [1]; in data set [2]; in the data set with A549 [3]) was Active. The inhibition result (in data set [4]; in the data set on A549 [5]) was “Active” each time. The Activity result in data set [6] is “Non-toxic”.

(Values after ChEMBL document CHEMBL6134796, “Development and Evaluation of Indole-Based Phospholipase D Inhibitors for Lung Cancer Immunotherapy” (J Med Chem, 2025).)
